From publication PMC5552238 (EBioMedicine, 2017) come the findings set out here.

The experiment deals with subcutaneous Hepa1-6 liver cancers. The experiment in a line: Subcutaneous Hepa1-6 liver cancers, 747 combined with low-dose sorafenib. Format: in vivo, mouse. To be noted: sorafenib low dose 10 mg/kg. The procedure, abridged: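 Hepa1-6 cells (1.5 × 106) injected into right flank; mice randomized at ~0.5 cm tumors. Test compound given i.p. daily (0.5% HPMC/0.2% Tween), alone or with sorafenib 10 mg/kg intragastric. Volume = 1/2a × b². End-point paraffin sections stained for F4/80, Arg-1 and cleaved caspase-3 (primary overnight at 4 °C, HRP secondary 1 h at 37 °C, DAB). Sorted intratumoral CD8+ T cells analysed by qRT-PCR normalized to GAPDH/L32.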

Take `CNC(=O)c1cc(Oc2ccc(NC(=O)Nc3ccc(Cl)c(C(F)(F)F)c3)cc2)ccn1` [sorafenib]: the “therapeutic effect on subcutaneous tumors” value is “no efficacy”.
